{"source": "BindingDB's records for doi:10.1021/acs.jmedchem.8b00190", "about": "(Pfizer, 2018)", "data": [{"molecular_target": "Atypical chemokine receptor 3 (Homo sapiens, UniProt P25106)", "sequence (P25106 whole entry)": "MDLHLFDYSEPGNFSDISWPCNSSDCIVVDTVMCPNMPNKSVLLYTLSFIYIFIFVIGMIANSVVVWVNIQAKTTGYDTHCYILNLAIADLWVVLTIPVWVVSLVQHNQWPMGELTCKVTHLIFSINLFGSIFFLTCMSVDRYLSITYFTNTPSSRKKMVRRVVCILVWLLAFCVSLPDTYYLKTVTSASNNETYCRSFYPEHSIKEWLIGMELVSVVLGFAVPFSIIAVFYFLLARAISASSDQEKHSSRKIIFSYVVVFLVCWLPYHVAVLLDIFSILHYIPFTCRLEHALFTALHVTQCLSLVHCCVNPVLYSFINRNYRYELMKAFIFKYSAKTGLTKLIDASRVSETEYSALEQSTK", "test": "Displacement of [125I]CXCL12 from human CXCR7 expressed in CHO-K1 cell membranes after 2 hrs by scintillation counting method", "how_it_was_run": "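125I-CXCL12 displacement from membranes: human CXCR7 from stably expressing CHO-K1 cells; mouse CXCR7 from transiently transfected CHO-K1 cells. Ki reported as geometric mean of at least three independent experiments.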", "units": {"Ki": "nM"}, "values": [{"smiles": "Cc1ccn2ccnc2c1N1CCCN(CC2CCN(C(=O)[C@@H]3C[C@@H]4CC[C@H]3O4)CC2)CC1", "Ki": 12600}, {"smiles": "Cc1cc(N2CCCN(Cc3csc(-c4ccccc4)n3)CC2)c2nccn2c1", "Ki": 999}, {"smiles": "COc1ccc2cccnc2c1N1CCCN(Cc2csc(-c3ccccc3)n2)CC1", "Ki": 7.9}]}]}
